The values that follow come from ChEMBL document CHEMBL4024783, “Alkylated Piperazines and Piperazine-Azole Hybrids as Antifungal Agents” (J Med Chem, 2018).

The structures appear in SMILES notation. ≈ marks a conversion by molar mass, not a printed value. Bounds are passed on as bounds.

The subject of data set [1] is Candida albicans. The experiment in a line: Antifungal activity against Candida albicans ATCC 10231 after 48 hrs by broth dilution method. Particulars: ATCC 10231, 48 h. Type of data set: functional.
The test system of data set [2] is Candida albicans. The experiment in a line: Antifungal activity against Candida albicans ATCC 64124 after 48 hrs by broth dilution method. Type of data set: functional. Particulars: Candida albicans, ATCC 64124, 48 h. An outline of the steps: (§1)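 CLSI M27-A3 broth microdilution with minor modifications. Overnight YPD culture grown at 35 °C, 200 rpm, adjusted to OD600 0.12, diluted in RPMI 1640 buffered to pH 7.0 with 0.165 M MOPS to a final 1–2 × 10^3 CFU/mL. Test compounds at 0.015–31.3 µg/mL, 48 h at 35 °C, DMSO <1.25%. […] Triplicate.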

For data set [3], the system named is Candida albicans. The experiment in a line: Antifungal activity against itraconazole and fluconazole susceptible Candida albicans ATCC MYA-2876 after 48 hrs by broth dilution method. It counts as functional. Particulars: Candida albicans, ATCC MYA-2876, 48 h.
Data set [4] has as its system Candida albicans. The experiment in a line: Antifungal activity against itraconazole and fluconazole resistant Candida albicans ATCC 90819 after 48 hrs by broth dilution method. It counts as functional. Particulars: Candida albicans, ATCC 90819, 48 h. The method, boiled down: as §1
The test system of data set [5] is Candida albicans. The experiment in a line: Antifungal activity against itraconazole and fluconazole susceptible Candida albicans ATCC MYA-2310 after 48 hrs by broth dilution method. Type of data set: functional. Particulars: Candida albicans, ATCC MYA-2310, 48 h.
Data set [6] concerns Candida albicans. The experiment in a line: Antifungal activity against itraconazole and fluconazole resistant Candida albicans ATCC MYA-1237 after 48 hrs by broth dilution method. It counts as functional. The settings on record: Candida albicans, ATCC MYA-1237, 48 h. The method, boiled down: as §1
The test system of data set [7] is Candida albicans. The experiment in a line: Antifungal activity against itraconazole and fluconazole resistant Candida albicans ATCC MYA-1003 after 48 hrs by broth dilution method. Type of data set: functional. Particulars: Candida albicans, ATCC MYA-1003, 48 h. The method, boiled down:
as §1

The next data set has as its system Nakaseomyces glabratus. The experiment in a line: Antifungal activity against Candida glabrata ATCC 2001 after 48 hrs by broth dilution method. It counts as functional, CBS 138. The settings on record: Nakaseomyces glabratus, CBS 138, 48 h.
For another data set, the system named is Pichia kudriavzevii. The experiment in a line: Antifungal activity against Candida krusei ATCC 6258 after 48 hrs by broth dilution method. Type of data set: functional. Particulars: Pichia kudriavzevii, ATCC 6258, 48 h. An outline of the steps:
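Yeasts tested per CLSI M27-A3 with minor changes. An overnight YPD culture (35 °C, 200 rpm) was adjusted to OD600 0.12 and diluted in MOPS-buffered RPMI 1640 (pH 7.0) to a final 1–2 × 10^3 CFU/mL. Compounds 0.015–31.3 µg/mL, DMSO <1.25%.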

The test system of data set [8] is Candida parapsilosis. The experiment in a line: Antifungal activity against Candida parapsilosis ATCC 22019 after 48 hrs by broth dilution method. It counts as functional. Particulars: Lodderomyces parapsilosis, ATCC 22019, 48 h.
A further data set relates to Aspergillus flavus. The experiment in a line: Antifungal activity against Aspergillus flavus ATCC MYA-3631 after 48 hrs by broth dilution method. Particulars: ATCC MYA-3631, 48 h. Type of data set: functional.
Data set [9] deals with Aspergillus nidulans. The experiment in a line: Antifungal activity against Aspergillus nidulans ATCC 38163 after 48 hrs by broth dilution method. It counts as functional. The settings on record: Aspergillus nidulans, ATCC 38163, 48 h. The method, boiled down:
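A. nidulans run per CLSI M38-A2. PDA spores were filtered through glass wool and counted by hemocytometer. Test range 0.03–31.3 µg/mL in MOPS-buffered RPMI 1640 (pH 7.0), final 5 × 10^5 CFU/mL.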

Another data set concerns Aspergillus terreus. The experiment in a line: Antifungal activity against Aspergillus terreus ATCC MYA-3633 after 48 hrs by broth dilution method. It counts as functional. Particulars: Aspergillus terreus, ATCC MYA-3633, 48 h. An outline of the steps:
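Molds tested per CLSI M38-A2. Spores were harvested from sporulating PDA cultures by filtering through glass wool and counted on a hemocytometer. Serial dilutions (0.03–31.3 µg/mL) were made in RPMI 1640 buffered to pH 7.0 with 0.165 M MOPS, final inoculum 5 × 10^5 CFU/mL.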

Data set [10] is described as follows: Aqueous solubility of the compound. It counts as physicochemical. Particulars: buffer.
Data set [11] is described as follows: Solubility of the compound in DMSO. Type of data set: physicochemical.
For data set [12], the system named is Candida albicans. The experiment in a line: Antifungal activity against Candida albicans ATCC 10231 after 48 hrs in the presence of 10% FBS by broth dilution method. Type of data set: functional. The settings on record: ATCC 10231, 48 h.
In data set [13] the test system is Candida albicans. The experiment in a line: Antibiofilm activity against voriconazole resistant Candida albicans ATCC 64124 sessile cells incubated for 24 hrs by XTT reduction assay. It counts as functional. Particulars: ATCC 64124, 24 h. An outline of the steps: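 Strain B grown overnight in YPD broth at 35 °C, diluted to OD600 0.1 (~10^6 CFU/mL), then grown statically for 24 h at 37 °C to form biofilm. Washed with PBS, then drug in RPMI 1640 at 0.12–62.5 µg/mL for 24 h at 37 °C. Read-out: XTT 0.5 mg/mL with menadione 1 µM, 2 h, A490. SMIC50/SMIC80 are 50%/80% decreases versus drug-free biofilm. Duplicate.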

The subject of a further data set is A549. The experiment in a line: Cytotoxicity against human A549 cells up to 31 ug/ml after 24 hrs by resazurin-based fluorescence assay. Type of data set: cell-based. The settings on record: a549, 24 h. An outline of the steps:
(§2)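 Cells grown in DMEM with 10% FBS at 37 °C, 5% CO2, and seeded at 10000 (HEK-293) or 3000 (BEAS-2B, A549) per well. After 16 h, exposed 24 h to 0.13–31 µg/mL final in medium with 0.1–0.4% DMSO. Resazurin added for 6–10 h; fluorescence read at 560/590 nm and survival normalized to DMSO control after background subtraction. Triton X-100 12.5% v/v positive control; duplicate.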

The test system of a further data set is HEK293. The experiment in a line: Cytotoxicity against HEK293 cells up to 31 ug/ml after 24 hrs by resazurin-based fluorescence assay. Particulars: human, hek293, 24 h. It counts as cell-based. The method, boiled down: as §2
The subject of another data set is BEAS-2B. The experiment in a line: Cytotoxicity against human BEAS2B cells up to 31 ug/ml after 24 hrs by resazurin-based fluorescence assay. Type of data set: cell-based. An outline of the steps: as §2
The subject of data set [14] is Candida parapsilosis. The experiment in a line: Ratio of MIC in presence of 10% FBS to MIC in absence of 10% FBS for Candida parapsilosis ATCC 22019. Type of data set: functional. An outline of the steps: (§3)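 MIC broth dilution run in parallel in RPMI 1640 with or without 10% fetal bovine serum against C. albicans ATCC 10231, C. parapsilosis ATCC 22019 and A. nidulans ATCC 38163.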

In data set [15] the test system is Candida albicans. The experiment in a line: Ratio of MIC in presence of 10% FBS to MIC in absence of 10% FBS for Candida albicans ATCC 10231. Type of data set: functional. An outline of the steps: as §3
The subject of data set [16] is Aspergillus nidulans. The experiment in a line: Ratio of MIC in presence of 10% FBS to MIC in absence of 10% FBS for Aspergillus nidulans ATCC 38163. It counts as functional. The method, boiled down:
as §3

Data set [17] relates to Candida albicans. The experiment in a line: Ratio of MIC80 for voriconazole resistant Candida albicans ATCC 64124 sessile cells to MIC for voriconazole resistant Candida albicans ATCC 64124. It counts as functional.

As to `CCCCCCCCCCCCCN1CCNCC1`, the MIC in the data set with Candida albicans [1] was 3.6 µM (≈ 0.967 µg/mL); with Candida albicans [2], 3.6 µM (≈ 0.967 µg/mL); against Candida albicans [3], 7.2 µM (≈ 1.93 µg/mL); with Candida albicans [4] it was 3.6 µM (≈ 0.967 µg/mL); with Candida albicans [5], 7.2 µM (≈ 1.93 µg/mL); with Candida albicans [6], 7.2 µM (≈ 1.93 µg/mL). For the same compound, the MIC was determined as 7.2 µM (≈ 1.93 µg/mL) against Candida albicans [7]; 1.8 µM (≈ 0.483 µg/mL) in the data set on Nakaseomyces glabratus; 3.6 µM (≈ 0.967 µg/mL) in the data set on Pichia kudriavzevii; 7.2 µM (≈ 1.93 µg/mL) against Candida parapsilosis [8]; 7.2 µM (≈ 1.93 µg/mL) in the data set with Aspergillus flavus; 3.6 µM (≈ 0.967 µg/mL) in the data set on Aspergillus nidulans [9]. The compound also came in with an MIC in the data set with Aspergillus terreus of 7.2 µM (≈ 1.93 µg/mL). In addition, the solubility entry in [10] and in data set [11] was “Soluble” throughout.

On to `CCCCCCCCCCCCN1CCNCC1`, for which the MIC in the data set with Candida albicans [1] amounted to 7.7 µM (≈ 1.96 µg/mL); in the data set on Candida albicans [2], 30.7 µM (≈ 7.81 µg/mL); in the data set on Candida albicans [3], 15.3 µM (≈ 3.89 µg/mL); against Candida albicans [4] it was 30.7 µM (≈ 7.81 µg/mL); in the data set on Candida albicans [5], 15.3 µM (≈ 3.89 µg/mL); against Candida albicans [6] it was 15.3 µM (≈ 3.89 µg/mL). Also, the MIC against Candida albicans [7] worked out at 15.3 µM (≈ 3.89 µg/mL); in the data set with Nakaseomyces glabratus it was 7.7 µM (≈ 1.96 µg/mL); against Pichia kudriavzevii, 7.7 µM (≈ 1.96 µg/mL); against Candida parapsilosis [8] it was 7.7 µM (≈ 1.96 µg/mL); against Aspergillus flavus, 15.3 µM (≈ 3.89 µg/mL); in the data set with Aspergillus nidulans [9], 7.7 µM (≈ 1.96 µg/mL). The MIC against Aspergillus terreus is 30.7 µM (≈ 7.81 µg/mL); with Candida albicans [12], 3.9 µg/mL. The compound also returned an MIC50 in the data set with Candida albicans [13] of 7.8 µg/mL (≈ 30.7 µM). In the data set on Candida albicans [13], the MIC80 worked out at 31.3 µg/mL (≈ 123 µM). The Activity result in the data set on A549, with HEK293 and in the data set with BEAS-2B was “Toxic” in each case. Moreover, the solubility entry in data set [10] and in [11] was “Soluble” each time. Besides, the Ratio in the data set on Candida parapsilosis [14] is 2 - 8; in the data set on Candida albicans [15], 2 - 8; in the data set with Aspergillus nidulans [16], 2 - 8; in the data set on Candida albicans [17], 1 - 4.

Turning to `CN1CCN(CC(O)(Cn2cncn2)c2ccc(F)cc2F)CC1` (stereo unspecified), the MIC stood at 23.1 µM (≈ 7.79 µg/mL) against Candida albicans [1]; 92.8 µM (≈ 31.3 µg/mL) with Candida albicans [2]; 23.1 µM (≈ 7.79 µg/mL) against Candida albicans [3]; 92.8 µM (≈ 31.3 µg/mL) with Candida albicans [4]; 23.1 µM (≈ 7.79 µg/mL) in the data set on Candida albicans [5]; 92.8 µM (≈ 31.3 µg/mL) in the data set on Candida albicans [6]. The MIC with Candida albicans [7] is 92.8 µM (≈ 31.3 µg/mL); in the data set with Nakaseomyces glabratus, 92.8 µM (≈ 31.3 µg/mL); against Pichia kudriavzevii, 46.2 µM (≈ 15.6 µg/mL); in the data set with Candida parapsilosis [8], 2.9 µM (≈ 0.978 µg/mL); in the data set with Aspergillus flavus, 92.8 µM (≈ 31.3 µg/mL); against Aspergillus nidulans [9], 2.9 µM (≈ 0.978 µg/mL). In the data set with Aspergillus terreus, this compound yielded an MIC of 92.8 µM (≈ 31.3 µg/mL).

Consider `CCCCCN1CCN(CC(O)(Cn2cncn2)c2ccc(F)cc2F)CC1` (stereo unspecified), for which the MIC was > 79.5 µM with Candida albicans [1]; > 79.5 µM in the data set with Candida albicans [2]; > 79.5 µM in the data set with Candida albicans [3]; 79.5 µM (≈ 31.3 µg/mL) in the data set on Candida albicans [4]; > 79.5 µM against Candida albicans [5]; > 79.5 µM against Candida albicans [6]. In addition, the MIC against Candida albicans [7] is > 79.5 µM; with Nakaseomyces glabratus, > 79.5 µM; against Pichia kudriavzevii, > 79.5 µM; with Candida parapsilosis [8], 39.6 µM (≈ 15.6 µg/mL); in the data set with Aspergillus flavus, > 79.5 µM; in the data set on Aspergillus nidulans [9], > 79.5 µM. For the same compound, in the data set on Aspergillus terreus, the MIC is > 79.5 µM.
